Source: ChEMBL document CHEMBL1135602 (J Med Chem, 2002)
pIC50, pKi: −log10 of the molar value. The source made the active and inactive calls. The calls are words filed in the database; no cut-off is given here.

system: BC; assay: Cytotoxicity against human breast cancer cells.; type: functional, cell-based; conditions: not given

| Compound | pIC50 |
| --- | --- |
| CCOc1cc(Cc2cnc(N)nc2N)ccc1OCc1cc(OC)c(OC)c(OC)c1 | 3.86 |
| COc1cc(Cc2cnc(N)nc2N)ccc1OCCCc1ccccc1 | 4.49 |
| CCCOc1cc(Cc2cnc(N)nc2N)ccc1OCc1cc(OC)c(OC)c(OC)c1 | 4.25 |
| Nc1nc(N)c(-c2ccccc2)c(CCCc2ccccc2)n1 | < 3.30 |

target: Bifunctional dihydrofolate reductase-thymidylate synthase (Plasmodium falciparum K1) (UniProt P13922); assay: Inhibition of S108N mutant dihydrofolate reductase (DHFR)relative to Tmp; conditions: not given
Sequence (P13922 whole entry, looked up): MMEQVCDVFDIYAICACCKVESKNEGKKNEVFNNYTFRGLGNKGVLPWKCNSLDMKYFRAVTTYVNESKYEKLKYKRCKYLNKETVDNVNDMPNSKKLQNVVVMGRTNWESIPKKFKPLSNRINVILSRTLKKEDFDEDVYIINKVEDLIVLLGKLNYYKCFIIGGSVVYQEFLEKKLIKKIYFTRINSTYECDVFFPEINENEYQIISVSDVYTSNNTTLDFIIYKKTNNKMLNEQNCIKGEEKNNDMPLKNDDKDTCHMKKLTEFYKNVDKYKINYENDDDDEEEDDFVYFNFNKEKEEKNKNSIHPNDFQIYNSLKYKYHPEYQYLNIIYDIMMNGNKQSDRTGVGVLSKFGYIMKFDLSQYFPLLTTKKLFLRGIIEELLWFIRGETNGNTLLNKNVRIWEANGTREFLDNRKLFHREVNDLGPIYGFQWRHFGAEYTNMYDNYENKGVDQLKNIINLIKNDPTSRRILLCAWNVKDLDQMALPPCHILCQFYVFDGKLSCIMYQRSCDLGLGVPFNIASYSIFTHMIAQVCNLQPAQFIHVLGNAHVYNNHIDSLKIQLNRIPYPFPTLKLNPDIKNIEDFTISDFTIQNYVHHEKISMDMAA
Outline: (§1)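 Assayed at 25 °C in 50 mM TES pH 7.0, 75 mM β-mercaptoethanol, 1 mg/mL BSA, with 100 µM H2folate and 100 µM NADPH. A340 was followed. Ki was derived from IC50 = Ki(1+[S]/Km), assuming competitive inhibition.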

| Compound | Relative activity |
| --- | --- |
| COc1cc(Cc2cnc(N)nc2N)ccc1OCCCc1ccccc1 | 0.2 |

target: Bifunctional dihydrofolate reductase-thymidylate synthase (Plasmodium falciparum K1) (UniProt P13922); assay: Inhibition of Plasmodium falciparum wild-type dihydrofolate reductase (DHFR) relative to Pyrimethamine.; conditions: not given

| Compound | Relative activity |
| --- | --- |
| Nc1nc(N)c(-c2ccccc2)c(CCCc2ccccc2)n1 | 0.9 |

target: Bifunctional dihydrofolate reductase-thymidylate synthase (Plasmodium falciparum K1) (UniProt P13922); assay: (§2) Inhibition of the wild-type dihydrofolate reductase (DHFR) relative to Pyr.; conditions: not given; outline: as §1

| Compound | Relative activity |
| --- | --- |
| CCc1nc(N)nc(N)c1-c1ccc(Br)cc1 | 0.5 |

target: Bifunctional dihydrofolate reductase-thymidylate synthase (Plasmodium falciparum K1) (UniProt P13922); assay: as §2; conditions: not given; outline: as §1

| Compound | Relative activity |
| --- | --- |
| CCc1nc(N)nc(N)c1-c1ccc(Br)cc1 | 1.1 |

target: Bifunctional dihydrofolate reductase-thymidylate synthase (Plasmodium falciparum K1) (UniProt P13922); assay: Inhibition of the wild-type dihydrofolate reductase (DHFR) relative to Tmp; conditions: not given; outline: as §1

| Compound | Relative activity |
| --- | --- |
| COc1cc(Cc2cnc(N)nc2N)ccc1OCCCc1ccccc1 | 0.2 |

target: T1, Dihydrofolate reductase (Homo sapiens) (UniProt P00374); assay: Cytotoxicity by selective inhibition against human dihydrofolate reductase (DHFR);NA is no inhibition; conditions: not given
T1 sequence (whole entry): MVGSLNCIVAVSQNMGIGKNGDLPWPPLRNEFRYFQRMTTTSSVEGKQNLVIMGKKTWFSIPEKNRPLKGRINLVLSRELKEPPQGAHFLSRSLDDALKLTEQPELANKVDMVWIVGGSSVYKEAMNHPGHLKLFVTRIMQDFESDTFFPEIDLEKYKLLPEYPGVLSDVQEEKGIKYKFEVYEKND

| Compound | NI |
| --- | --- |
| CCOc1cc(Cc2cnc(N)nc2N)ccc1OCc1cc(OC)c(OC)c(OC)c1 | inactive |
| CCCOc1cc(Cc2cnc(N)nc2N)ccc1OCc1cc(OC)c(OC)c(OC)c1 | inactive |
| Nc1nc(N)c(-c2ccccc2)c(CCCc2ccccc2)n1 | inactive |

target: Bifunctional dihydrofolate reductase-thymidylate synthase (Plasmodium falciparum K1, UniProt P13922); assay: Inhibition of the C59R+S108N mutant of dihydrofolate reductase (DHFR); conditions: not given
Sequence (P13922 whole entry): as the sequence (P13922 whole entry, looked up) above
Outline: (§3)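 Assay at 25 °C: 50 mM TES pH 7.0, 75 mM β-mercaptoethanol, 1 mg/mL BSA, 100 µM H2folate and 100 µM NADPH. NADPH oxidation followed at 340 nm. Ki derived from IC50 as Ki(1+[S]/Km), assuming competitive inhibition.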

| Compound | pKi |
| --- | --- |
| COc1cc(Cc2cnc(N)nc2N)ccc1OCCCc1ccccc1 | 7.35 |
| COc1cc(Cc2cnc(N)nc2N)ccc1OCc1cc(OC)c(OC)c(OC)c1 | 8.06 |
| CCc1nc(N)nc(N)c1-c1ccc(Br)cc1 | 7.35 |
| Nc1nc(N)c(-c2ccccc2)c(CCCc2ccccc2)n1 | 8.62 |

target: Bifunctional dihydrofolate reductase-thymidylate synthase (Plasmodium falciparum K1, UniProt P13922, S108N); assay: Inhibition of the S108N mutant of dihydrofolate reductase (DHFR); conditions: not given; outline: as §3
Sequence (P13922 whole entry, looked up, stated change not applied): as the sequence (P13922 whole entry, looked up) above

| Compound | pKi |
| --- | --- |
| COc1cc(Cc2cnc(N)nc2N)ccc1OCCCc1ccccc1 | 7.58 |
| COc1cc(Cc2cnc(N)nc2N)ccc1OCc1cc(OC)c(OC)c(OC)c1 | 8.21 |
| CCc1nc(N)nc(N)c1-c1ccc(Br)cc1 | 7.50 |
| Nc1nc(N)c(-c2ccccc2)c(CCCc2ccccc2)n1 | 9.05 |

target: Bifunctional dihydrofolate reductase-thymidylate synthase (Plasmodium falciparum K1) (UniProt P13922); assay: Inhibition of the C59R+S108N mutant of dihydrofolate reductase (DHFR) relative to Pyr.; conditions: not given; outline: as §1

| Compound | Relative activity |
| --- | --- |
| CCc1nc(N)nc(N)c1-c1ccc(Br)cc1 | 0.8 |

target: Bifunctional dihydrofolate reductase-thymidylate synthase (Plasmodium falciparum K1) (UniProt P13922); assay: Inhibition of the C59R+S108N mutant of dihydrofolate reductase (DHFR)relative to Tmp; conditions: not given; outline: as §1

| Compound | Relative activity |
| --- | --- |
| COc1cc(Cc2cnc(N)nc2N)ccc1OCCCc1ccccc1 | 0.2 |

system: KB; assay: Cytotoxicity against human epidermoid carcinoma KB cell.; type: functional, cell-based; conditions: not given

| Compound | pIC50 |
| --- | --- |
| CCOc1cc(Cc2cnc(N)nc2N)ccc1OCc1cc(OC)c(OC)c(OC)c1 | 3.99 |
| COc1cc(Cc2cnc(N)nc2N)ccc1OCCCc1ccccc1 | 4.14 |
| CCCOc1cc(Cc2cnc(N)nc2N)ccc1OCc1cc(OC)c(OC)c(OC)c1 | 3.74 |
| Nc1nc(N)c(-c2ccccc2)c(CCCc2ccccc2)n1 | < 3.30 |

system: Plasmodium falciparum; assay: Relative antiplasmodial activity (IC50) compared to Pyr against Plasmodium falciparum K1CB1 DHFR double-mutant (C59R/S108N); type: functional; conditions: not given

| Compound | Relative activity |
| --- | --- |
| CCc1nc(N)nc(N)c1-c1ccc(Br)cc1 | 0.8 |

system: Plasmodium falciparum; assay: Relative antiplasmodial activity (IC50) compared to Tmp against Plasmodium falciparum K1CB1 DHFR double-mutant (C59R/S108N); type: functional; conditions: not given

| Compound | Relative activity |
| --- | --- |
| COc1cc(Cc2cnc(N)nc2N)ccc1OCc1cc(OC)c(OC)c(OC)c1 | 0.2 |

system: Plasmodium falciparum; assay: In vitro relative antiplasmodial activity (IC50) compared to Pyr against Plasmodium falciparum TM4/8.2 wild-type; type: functional; conditions: not given

| Compound | Relative activity |
| --- | --- |
| CCc1nc(N)nc(N)c1-c1ccc(Br)cc1 | 0.6 |

system: Plasmodium falciparum; assay: In vitro relative antiplasmodial activity (IC50) compared to Tmp against Plasmodium falciparum TM4/8.2 wild-type; type: functional; conditions: not given

| Compound | Relative activity |
| --- | --- |
| COc1cc(Cc2cnc(N)nc2N)ccc1OCc1cc(OC)c(OC)c(OC)c1 | 0.04 |

system: Plasmodium falciparum; assay: In vitro antiplasmodial activity (IC50) against Plasmodium falciparum wtTM4/8.2; type: functional, organism-based; conditions: not given

| Compound | pIC50 |
| --- | --- |
| COc1cc(Cc2cnc(N)nc2N)ccc1OCCCc1ccccc1 | 5.52 |
| COc1cc(Cc2cnc(N)nc2N)ccc1OCc1cc(OC)c(OC)c(OC)c1 | 6.52 |
| CCc1nc(N)nc(N)c1-c1ccc(Br)cc1 | 7.30 |
| Nc1nc(N)c(-c2ccccc2)c(CCCc2ccccc2)n1 | 6.70 |

system: Vero; assay: Cytotoxicity by the selective inhibition against African green monkey kidney […] (vero cells).; type: functional, cell-based; conditions: Chlorocebus sabaeus

| Compound | pIC50 |
| --- | --- |
| CCOc1cc(Cc2cnc(N)nc2N)ccc1OCc1cc(OC)c(OC)c(OC)c1 | 4.47 |
| COc1cc(Cc2cnc(N)nc2N)ccc1OCCCc1ccccc1 | 3.70 |
| CCCOc1cc(Cc2cnc(N)nc2N)ccc1OCc1cc(OC)c(OC)c(OC)c1 | 4.89 |
| Nc1nc(N)c(-c2ccccc2)c(CCCc2ccccc2)n1 | < 4.30 |

system: Bifunctional dihydrofolate reductase-thymidylate synthase (Plasmodium falciparum K1), P13922 [UNDEFINED MUTATION]; assay: Ratio of Inhibition of the S108N mutant of dihydrofolate reductase (DHFR) to inhibition of wild type dihydrofolate reductase.; conditions: not given
Sequence (P13922 whole entry, looked up, stated change not applied): as the sequence (P13922 whole entry, looked up) above

| Compound | Ratio |
| --- | --- |
| COc1cc(Cc2cnc(N)nc2N)ccc1OCCCc1ccccc1 | 14.8 |
| CCc1nc(N)nc(N)c1-c1ccc(Br)cc1 | 105 |
| Nc1nc(N)c(-c2ccccc2)c(CCCc2ccccc2)n1 | 1.8 |

system: Plasmodium falciparum; assay: IC50 ratio against Plasmodium falciparum K1CB1/TM4; type: functional; conditions: not given

| Compound | Ratio |
| --- | --- |
| COc1cc(Cc2cnc(N)nc2N)ccc1OCCCc1ccccc1 | 3.9 |
| COc1cc(Cc2cnc(N)nc2N)ccc1OCc1cc(OC)c(OC)c(OC)c1 | 92.7 |
| CCc1nc(N)nc(N)c1-c1ccc(Br)cc1 | 500 |
| Nc1nc(N)c(-c2ccccc2)c(CCCc2ccccc2)n1 | 11.5 |

system: not listed separately; assay: Safety ratio is cytotoxicity to BC cells/IC50 K1; type: toxicity, cell-based; conditions: human, BC cells (breast cancer); read-out: Safety ratio
Outline: (§4)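 Safety ratio is the mammalian-cell cytotoxicity IC50 (vero, KB or BC cells) divided by the antiplasmodial IC50 against P. falciparum K1CB1 (C59R+S108N DHFR). Parasites were grown in human erythrocytes (1.5% suspension, 1-2% parasitemia) at 37 °C, 3% CO2, with drug dilutions at 0.1% DMSO final. After 24 h, [3H]hypoxanthine was added for a further 18-24 h. IC50 came from sigmoidal incorporation curves.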

| Compound | selectivity ratio |
| --- | --- |
| COc1cc(Cc2cnc(N)nc2N)ccc1OCCCc1ccccc1 | 2.7 |

system: not listed separately; assay: Safety ratio is cytotoxicity to BC cells/IC50 K1.; type: toxicity, cell-based; conditions: human, BC cells (breast cancer); read-out: Safety ratio
Outline: (§5)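 Ratio of the cytotoxicity IC50 (vero, KB or BC cells, Skehan protocol) to the antiplasmodial IC50 against K1CB1 (C59R+S108N DHFR). […] Label was added at 24 h and cultures ran a further 18-24 h. Final DMSO was 0.1%.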

| Compound | selectivity ratio |
| --- | --- |
| Nc1nc(N)c(-c2ccccc2)c(CCCc2ccccc2)n1 | > 217 |

system: not listed separately; assay: Safety ratio is cytotoxicity to KB cells/IC50 K1; type: toxicity, cell-based; conditions: human, KB cells (epidermoid carcinoma); read-out: Safety ratio; outline: as §4

| Compound | selectivity ratio |
| --- | --- |
| COc1cc(Cc2cnc(N)nc2N)ccc1OCCCc1ccccc1 | 6 |

system: not listed separately; assay: Safety ratio is cytotoxicity to KB cells/IC50 K1.; type: toxicity, cell-based; conditions: human, KB cells (epidermoid carcinoma); read-out: Safety ratio; outline: as §5

| Compound | selectivity ratio |
| --- | --- |
| Nc1nc(N)c(-c2ccccc2)c(CCCc2ccccc2)n1 | > 217 |

system: not listed separately; assay: Safety ratio is cytotoxicity to KB cells/IC50 TM4.; type: toxicity, cell-based; conditions: human, KB cells (epidermoid carcinoma); read-out: Safety ratio
Outline: (§6)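 Ratio of the cytotoxicity IC50 (KB or BC cells, Skehan protocol) to the antiplasmodial IC50 against TM4/8.2 (wild-type DHFR). […] Label was added after 24 h and cultures ran a further 18-24 h.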

| Compound | selectivity ratio |
| --- | --- |
| COc1cc(Cc2cnc(N)nc2N)ccc1OCCCc1ccccc1 | 24 |
| Nc1nc(N)c(-c2ccccc2)c(CCCc2ccccc2)n1 | > 2500 |

system: not listed separately; assay: Safety ratio is cytotoxicity to vero cells/IC50 K1.; type: toxicity, cell-based; conditions: monkey, read-out: Safety ratio; outline: as §5

| Compound | selectivity ratio |
| --- | --- |
| COc1cc(Cc2cnc(N)nc2N)ccc1OCCCc1ccccc1 | 17 |
| Nc1nc(N)c(-c2ccccc2)c(CCCc2ccccc2)n1 | > 22 |

system: Plasmodium falciparum; assay: Safety ratio as cytotoxicity in vero cells relative to IC50 TM4; type: functional; conditions: not given

| Compound | Safety ratio |
| --- | --- |
| COc1cc(Cc2cnc(N)nc2N)ccc1OCCCc1ccccc1 | 67 |
| Nc1nc(N)c(-c2ccccc2)c(CCCc2ccccc2)n1 | >250 |

system: Bifunctional dihydrofolate reductase-thymidylate synthase (Plasmodium falciparum K1), P13922 [UNDEFINED MUTATION]; assay: Ratio of Inhibition of the C59R+S108N mutant of dihydrofolate reductase (DHFR) to inhibition of wild type dihydrofolate reductase.; conditions: not given

| Compound | Ratio |
| --- | --- |
| COc1cc(Cc2cnc(N)nc2N)ccc1OCCCc1ccccc1 | 24.5 |
| CCc1nc(N)nc(N)c1-c1ccc(Br)cc1 | 148 |
| Nc1nc(N)c(-c2ccccc2)c(CCCc2ccccc2)n1 | 4.8 |

system: not listed separately; assay: Safety ratio is cytotoxicity to BC cells/IC50 TM4.; type: toxicity, cell-based; conditions: human, BC cells (breast cancer); read-out: Safety ratio; outline: as §6

| Compound | selectivity ratio |
| --- | --- |
| COc1cc(Cc2cnc(N)nc2N)ccc1OCCCc1ccccc1 | 11 |
| Nc1nc(N)c(-c2ccccc2)c(CCCc2ccccc2)n1 | > 2500 |
